{"source": "ChEMBL document CHEMBL2176891", "about": "“Structural investigation of anti-Trypanosoma cruzi 2-iminothiazolidin-4-ones allows the identification of agents with efficacy in infected mice” (J Med Chem, 2012)", "key": {"Trypanosoma cruzi [1]": {"test_system": "Trypanosoma cruzi", "experiment": "Antitrypanosomal activity against Trypanosoma cruzi", "type": "functional, organism-based"}, "[2]": {"biological_target": "Cruzipain (Trypanosoma cruzi) (UniProt P25779)", "sequence (P25779 123-467 limits assumed)": "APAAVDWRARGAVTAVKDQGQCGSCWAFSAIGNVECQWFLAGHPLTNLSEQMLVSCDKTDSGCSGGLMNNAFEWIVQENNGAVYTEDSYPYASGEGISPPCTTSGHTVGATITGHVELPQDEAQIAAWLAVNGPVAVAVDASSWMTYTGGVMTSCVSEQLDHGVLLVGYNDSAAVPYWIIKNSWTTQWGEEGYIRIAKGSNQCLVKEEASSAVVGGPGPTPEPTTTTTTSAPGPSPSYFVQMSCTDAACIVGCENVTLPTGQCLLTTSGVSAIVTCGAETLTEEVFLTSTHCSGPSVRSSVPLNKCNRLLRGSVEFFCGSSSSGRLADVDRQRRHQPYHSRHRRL", "experiment": "(§1) Inhibition of Trypanosoma cruzi recombinant cruzain using Z-FR-AMC as substrate at 20 uM preincubated for 10 mins before substrate addition"}, "Cruzipain [3]": {"biological_target": "T1, Cruzipain (Trypanosoma cruzi, UniProt P25779)", "T1 sequence (P25779 whole entry)": "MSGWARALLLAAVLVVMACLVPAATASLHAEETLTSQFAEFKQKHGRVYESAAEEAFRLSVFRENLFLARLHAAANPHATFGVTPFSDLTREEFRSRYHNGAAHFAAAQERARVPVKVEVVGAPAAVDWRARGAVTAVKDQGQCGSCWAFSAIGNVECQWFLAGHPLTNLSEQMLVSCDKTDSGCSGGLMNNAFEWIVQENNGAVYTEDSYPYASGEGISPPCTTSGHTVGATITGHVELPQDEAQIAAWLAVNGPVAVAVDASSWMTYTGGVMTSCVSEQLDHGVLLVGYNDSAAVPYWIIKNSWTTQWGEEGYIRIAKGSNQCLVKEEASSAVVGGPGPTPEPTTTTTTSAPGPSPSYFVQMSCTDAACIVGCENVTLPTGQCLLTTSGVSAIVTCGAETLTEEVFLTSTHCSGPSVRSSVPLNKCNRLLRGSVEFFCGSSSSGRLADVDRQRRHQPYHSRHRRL", "experiment": "as §1"}, "[4]": {"experiment": "Cytotoxicity against BALB/c mouse splenocytes assessed as highest nontoxic concentration by measuring [3H]-thymidine incorporation after 24 hrs by beta-radiation counting", "type": "cell-based, Splenocyte", "conditions": "for MNTC at 24 h: mouse, splenocytes, read-out: Activity; for highest nontoxic concentration: Mus musculus, Splenocyte, read-out: IC50", "procedure,_shortened": "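BALB/c splenocytes, 5 × 10⁶ cells/well in RPMI-1640 with 10% FBS. Compound in DMSO at 1.0, 10 and 100 μg/mL or more, triplicate; untreated and saponin controls. 24 h at 37 °C, 5% CO₂. 1.0 μCi ³H-thymidine added, incorporation read by β-counting as % of untreated. Highest nontoxic concentration estimated.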"}, "Trypanosoma cruzi [5]": {"test_system": "Trypanosoma cruzi", "experiment": "Antitrypanosomal activity against trypomastigotes of Trypanosoma cruzi Y infected in LLC-MK2 cells assessed as parasite motility after 24 hrs", "type": "functional, organism-based", "conditions": "LLC-MK2, 24 h", "procedure,_shortened": "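Y strain bloodstream trypomastigotes taken from LLC-MK2 culture supernatant, 4 × 10⁵ cells/well. Five compound concentrations (DMSO), triplicate, 24 h at 37 °C, 5% CO₂. Viable parasites judged by motility in a Neubauer chamber. Inhibition calculated relative to untreated culture; IC50 by nonlinear regression.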"}, "[6]": {"experiment": "Selectivity index, ratio of IC50 for concanavalin A-stimulated BALB/c mouse splenocytes to IC50 for trypomastigotes of Trypanosoma cruzi Y infected in mouse peritoneal macrophages", "procedure,_shortened": "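Ratio of splenocyte IC50 to IC50 against intracellular parasites in Y strain-infected peritoneal macrophages (4-day assay).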"}, "[7]": {"experiment": "Antiproliferative activity against concanavalin A-stimulated BALB/c mouse splenocytes after 72 hrs by AlamarBlue assay", "type": "cell-based", "conditions": "Splenocyte", "procedure,_shortened": "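Splenocytes from BALB/c mice at 5 × 10⁶ cells/well in RPMI-1640 with 10% FBS, stimulated with 2.0 μg/mL concanavalin A. Compounds in DMSO, six concentrations in triplicate. Controls: con A alone, no con A, and con A plus 0.01 μg/mL cyclosporin A. 72 h at 37 °C, 5% CO₂. AlamarBlue for 1 h, fluorescence ex 530/em 590 nm. IC50 by nonlinear regression.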"}, "Trypanosoma cruzi [8]": {"test_system": "Trypanosoma cruzi", "experiment": "Antitrypanosomal activity against trypomastigotes of Trypanosoma cruzi Y infected in mouse peritoneal macrophages assessed as reduction of intracellular parasite level after 4 days", "type": "functional, organism-based", "conditions": "96 h", "procedure,_shortened": "(§2)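 Peritoneal exudate macrophages, 2 × 10⁵/well on coverslips, infected with Y strain trypomastigotes at 10 parasites per macrophage for 2 h, then washed. Compound in DMSO added for 6 h, medium replaced, culture continued 4 days. After methanol fixation and Giemsa staining, 100 cells per slide counted for % infected macrophages and amastigotes per cell. IC50 based on % infected cells versus untreated.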"}, "Cathepsin S": {"biological_target": "Cathepsin S (Homo sapiens, UniProt P25774)", "sequence (P25774 whole entry)": "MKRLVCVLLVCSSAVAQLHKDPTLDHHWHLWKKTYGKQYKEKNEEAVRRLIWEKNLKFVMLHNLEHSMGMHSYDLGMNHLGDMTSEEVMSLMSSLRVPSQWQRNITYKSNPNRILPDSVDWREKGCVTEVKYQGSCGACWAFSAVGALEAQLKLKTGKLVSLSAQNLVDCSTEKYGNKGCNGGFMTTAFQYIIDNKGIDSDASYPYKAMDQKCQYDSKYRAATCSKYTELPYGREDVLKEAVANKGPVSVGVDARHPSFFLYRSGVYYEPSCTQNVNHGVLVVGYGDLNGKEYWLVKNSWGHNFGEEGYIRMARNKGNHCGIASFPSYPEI", "experiment": "Inhibition of recombinant cathepsin S using ZFR-pNA as substrate preincubated for 45 mins", "procedure,_shortened": "(§3)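 Recombinant cathepsin L or S activated with 1 mM DTT in 0.1 M acetate pH 5.5. Preincubated 45 min at room temperature with compound in phosphate buffer with 0.1% BSA, 1 mM EDTA and 0.001% Tween. Z-FR-pNA added, reaction 5 min; final 30 nM enzyme and 5.0 μM substrate. Triplicate runs; IC50 from at least seven concentrations.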"}, "Procathepsin L [9]": {"biological_target": "T2, Procathepsin L (Homo sapiens, UniProt P07711)", "experiment": "Inhibition of recombinant cathepsin L using ZFR-pNA as substrate at 100 uM preincubated for 45 mins", "procedure,_shortened": "as §3"}, "Procathepsin L [10]": {"biological_target": "T2, Procathepsin L", "experiment": "Inhibition of recombinant cathepsin L using ZFR-pNA as substrate preincubated for 45 mins", "procedure,_shortened": "as §3"}, "Trypanosoma cruzi [11]": {"test_system": "Trypanosoma cruzi", "experiment": "Antitrypanosomal activity against epimastigotes of Trypanosoma cruzi Y in axenic culture assessed as parasite motility after 11 days", "conditions": "264 h"}, "Trypanosoma cruzi [12]": {"test_system": "Trypanosoma cruzi", "experiment": "Inhibition of trypomastigotes of Trypanosoma cruzi Y invasion to mouse peritoneal macrophages at 50 uM […]", "type": "functional, organism-based"}, "Trypanosoma cruzi [13]": {"test_system": "Trypanosoma cruzi", "experiment": "Antitrypanosomal activity against trypomastigotes of Trypanosoma cruzi Y infected in mouse peritoneal macrophages assessed as reduction of intracellular parasite level at 10 uM after 4 days", "type": "functional, organism-based", "procedure,_shortened": "as §2"}, "Trypanosoma cruzi [14]": {"test_system": "Trypanosoma cruzi", "experiment": "Induction of ultrastructural alteration of trypomastigotes of Trypanosoma cruzi Y at 3.9 uM by scanning electron microscopy", "type": "functional, organism-based", "procedure,_shortened": "(§4)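 Y strain bloodstream trypomastigotes and infected macrophages exposed to 3.9 μM compound, then examined by transmission and scanning electron microscopy.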"}, "Trypanosoma cruzi [15]": {"test_system": "Trypanosoma cruzi", "experiment": "Induction of ultrastructural alteration of trypomastigotes of Trypanosoma cruzi Y at 3.9 uM by transmission electron microscopy", "type": "functional, organism-based", "procedure,_shortened": "as §4"}, "Cruzipain [16]": {"biological_target": "T1, Cruzipain", "experiment": "Inhibition of Trypanosoma cruzi recombinant cruzain using Z-FR-AMC as substrate preincubated for 10 mins before substrate addition", "conditions": "read-out: IC50", "procedure,_shortened": "(§5)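 Recombinant cruzain preincubated 10 min at room temperature with compound (DMSO) in phosphate buffer containing EDTA, 100 mM NaCl and DTT. Z-FR-AMC then added; final 0.5 nM enzyme and 2 μM substrate. Fluorescence read at 1, 5 and 10 min; % inhibition versus no-inhibitor control. Single-point values are triplicate means; IC50 by nonlinear regression from multiple concentrations. Some runs used 0.01% Triton X-100.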"}, "[17]": {"biological_target": "Cruzipain (Trypanosoma cruzi) (UniProt P25779)", "experiment": "Inhibition of Trypanosoma cruzi recombinant cruzain using Z-FR-AMC as substrate at 20 uM preincubated for 10 mins before substrate addition in presence of 0.01% of Triton X-100", "procedure,_shortened": "as §5"}, "Trypanosoma cruzi [18]": {"test_system": "Trypanosoma cruzi", "experiment": "Antitrypanosomal activity against trypomastigotes of Trypanosoma cruzi Y infected in BALB/c mouse assessed as reduction of blood parasite level at 250 umol/kg, po qd for 5 days", "type": "functional", "parameters": "scale not given: the % may be the effect or the level left", "procedure,_shortened": "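Female BALB/c mice, 6–8 weeks old, infected ip with 10⁴ Y strain bloodstream trypomastigotes in saline; six mice per group. From day 5 postinfection, 250 μmol/kg given orally by gavage once daily for 5 days. Fresh-blood parasitemia counted in a hemocytometer. Reduction = (vehicle − treated)/vehicle × 100, using day 5 of treatment; two independent experiments.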"}, "Mus musculus [19]": {"test_system": "Mus musculus", "experiment": "Toxicity in BALB/c mouse assessed as mortality at 250 umol/kg, po qd for 5 days", "type": "organism-based", "conditions": "in vivo, 120 h", "procedure,_shortened": "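Female BALB/c mice, 6–8 weeks old, were infected i.p. with 10⁴ Y strain bloodstream trypomastigotes in saline and randomly grouped, six per group. From day 5 postinfection, drug was given orally by gavage at 250 μmol/kg once daily for five consecutive days. Blood parasites were counted by hemocytometer, and survival was followed for one month. Untreated and benznidazole-treated infected mice served as controls.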"}, "Mus musculus [20]": {"test_system": "Mus musculus", "experiment": "Toxicity in BALB/c mouse assessed as reduction in body weight at 250 umol/kg, po qd for 5 days", "type": "organism-based", "conditions": "in vivo, 120 h"}, "Trypanosoma cruzi [21]": {"test_system": "Trypanosoma cruzi", "experiment": "Antitrypanosomal activity against epimastigotes of Trypanosoma cruzi Y assessed as reduction of proteolytic activity using gelatin as substrate after 48 hrs by zymography assays"}}, "note": "pIC50: −log10 of the molar value. Calls of active or inactive are those of the source. The calls are words filed in the database; no cut-off is given here."}
{"molecule": "Cc1ccc(SC/C=N/N=C2\\NC(=O)C(C)S2)cc1", "note": "(configuration not stated)", "values": [{"measurement": "pIC50", "setting": "Trypanosoma cruzi [1]", "result": 4.09}]}
{"molecule": "C/C(COc1ccccc1)=N\\Nc1nc(-c2ccccc2)cs1", "values": [{"measurement": "inhibition", "setting": "[2]", "result": "inactive"}, {"measurement": "pIC50", "setting": "Cruzipain [3]", "result": "< 4.70"}, {"measurement": "MNTC at 24 h", "setting": "[4]", "result": 50, "unit": "µg/mL"}, {"measurement": "pIC50", "setting": "Trypanosoma cruzi [5]", "result": 4.71}]}
{"molecule": "C/C(COc1ccccc1)=N\\N=C1/NC(=O)CS1", "values": [{"measurement": "Ratio IC50", "setting": "[6]", "result": 10}, {"measurement": "pIC50", "setting": "[7]", "result": 4.01}, {"measurement": "pIC50", "setting": "Trypanosoma cruzi [8]", "result": 4.71}, {"measurement": "pIC50", "setting": "Cathepsin S", "result": "< 4.00"}, {"measurement": "inhibition", "setting": "Procathepsin L [9]", "result": 1, "unit": "%"}, {"measurement": "pIC50", "setting": "Procathepsin L [10]", "result": "< 4.00"}, {"measurement": "inhibition", "setting": "[2]", "result": 0, "unit": "%"}, {"measurement": "highest nontoxic concentration", "setting": "[4]", "result": "> 200", "unit": "µM"}, {"measurement": "MNTC at 24 h", "setting": "[4]", "result": "> 100", "unit": "µg/mL"}, {"measurement": "pIC50", "setting": "Trypanosoma cruzi [5]", "result": 4.72}, {"measurement": "pIC50", "setting": "Trypanosoma cruzi [11]", "result": 4.63}]}
{"molecule": "C/C(COc1ccccc1)=N\\N=C1\\SC(C(C)C)C(=O)N1c1ccccc1", "note": "(racemic)", "values": [{"measurement": "inhibition", "setting": "Trypanosoma cruzi [12]", "result": "Active"}, {"measurement": "Activity", "setting": "Trypanosoma cruzi [13]", "result": "Active"}, {"measurement": "Ratio IC50", "setting": "[6]", "result": 25}, {"measurement": "pIC50", "setting": "[7]", "result": "< 3.58"}, {"measurement": "pIC50", "setting": "Trypanosoma cruzi [8]", "result": 5.00}, {"measurement": "Activity", "setting": "Trypanosoma cruzi [14]", "result": "Active"}, {"measurement": "Activity", "setting": "Trypanosoma cruzi [15]", "result": "Active"}, {"measurement": "pIC50", "setting": "Cathepsin S", "result": "< 4.00"}, {"measurement": "inhibition", "setting": "Procathepsin L [9]", "result": 10, "unit": "%"}, {"measurement": "pIC50", "setting": "Procathepsin L [10]", "result": "< 4.00"}, {"measurement": "pIC50", "setting": "Cruzipain [16]", "result": 5.18}, {"measurement": "inhibition", "setting": "[17]", "result": 81, "unit": "%"}, {"measurement": "inhibition", "setting": "[2]", "result": 78, "unit": "%"}, {"measurement": "highest nontoxic concentration", "setting": "[4]", "result": "> 262", "unit": "µM"}, {"measurement": "MNTC at 24 h", "setting": "[4]", "result": "> 100", "unit": "µg/mL"}, {"measurement": "pIC50", "setting": "Trypanosoma cruzi [5]", "result": 5.21}, {"measurement": "Activity", "setting": "Trypanosoma cruzi [18]", "result": 89.6, "unit": "%"}, {"measurement": "Activity", "setting": "Mus musculus [19]", "result": "Non-toxic"}, {"measurement": "Activity", "setting": "Mus musculus [20]", "result": "Non-toxic"}, {"measurement": "pIC50", "setting": "Trypanosoma cruzi [11]", "result": 5.31}, {"measurement": "Activity", "setting": "Trypanosoma cruzi [21]", "result": "Dose-dependent effect"}]}
{"molecule": "O=C(Cn1ccnc1[N+](=O)[O-])NCc1ccccc1", "note": "[BENZNIDAZOLE]", "values": [{"measurement": "Activity", "setting": "Trypanosoma cruzi [13]", "result": "Active"}, {"measurement": "pIC50", "setting": "Trypanosoma cruzi [8]", "result": 4.86}, {"measurement": "pIC50", "setting": "Trypanosoma cruzi [5]", "result": 5.21}, {"measurement": "Activity", "setting": "Trypanosoma cruzi [18]", "result": ">99", "unit": "%"}, {"measurement": "pIC50", "setting": "Trypanosoma cruzi [11]", "result": 5.18}]}
